PHOSPHO1 block: PHOSPHO1 (human) inhibition. Q8TCT1. recombinant PHOSPHO1, absorbance phosphatase assay. inhibition, % at 13.3 µM. 290,000 tested, 1.1% active. AID 1565; in the data active = inhibition above about 60%
Target sequence (Q8TCT1 whole entry, looked up): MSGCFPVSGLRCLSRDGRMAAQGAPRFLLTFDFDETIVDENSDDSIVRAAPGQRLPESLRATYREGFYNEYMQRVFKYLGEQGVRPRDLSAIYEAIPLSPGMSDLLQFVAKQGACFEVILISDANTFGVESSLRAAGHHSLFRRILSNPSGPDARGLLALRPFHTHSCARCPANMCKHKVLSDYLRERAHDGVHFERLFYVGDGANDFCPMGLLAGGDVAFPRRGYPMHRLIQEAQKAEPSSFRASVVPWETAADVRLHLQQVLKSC
IMP-1 inh: inhibitors of Pseudomonas aeruginosa IMP-1 metallo-beta-lactamase. 290,000 tested, 0.45% active. purified IMP-1, nitrocefin hydrolysis, epi-absorbance fluorescence. inhibition, % at 5.6 µM. AID 1556;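 active = inhibition above the mean plus 3 SD of all compounds in the same screening run, cut at about 4.5% in these data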;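 also: 0% = IMP-1 with DMSO and 100% = DMSO wells lacking enzyme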
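System: purified IMP-1 / Input: IMP-1 dispensed at 0.2 nM / Medium: 50 mM HEPES pH 7.1, 50 µM ZnSO4, 0.05% Brij 35 / Timing: 15 min enzyme–compound preincubation, then 25 min nitrocefin reaction, 25 °C / Technique: plate fluorescence quenching by hydrolysis product, ex 480/em 530 nm / Repeats: singlicate testing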
NS3 helicase inh: inhibitors of Hepatitis C virus NS3 helicase | NS3 helicase DNA unwinding, Cy5 molecular beacon fluorescence | 290,000 tested, 0.56% active | inhibition, % at 10.9 µM;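 active = inhibition above the mean of all tested compounds plus 3 SD, set per campaign, cut at about 35% in these data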;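 also: 0% = DMSO wells and 100% = thioflavine S control wells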
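System: HCV NS3 helicase fragment; control set: DMSO and thioflavine S; technique: Cy5 fluorescence at 0 and 60 min, beacon hairpin quenching; reagent: beacon DNA duplex substrate plus ATP; replicates: singlicate; schedule: 1 h reaction at 25 °C, ATP-initiated; medium: MOPS buffer pH 6.5 with MgCl2, DTT, Tween20, BSA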
VIM-2 inhibitor: blocks Pseudomonas aeruginosa VIM-2 metallo-beta-lactamase; purified VIM-2, nitrocefin hydrolysis, epi-absorbance fluorescence; inhibition, % at 5.6 µM; 290,000 tested, 0.89% active; AID 1527;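 active = inhibition above the mean of all tested compounds plus 3 SD, cutoff set per screening run, cut at about 7.5% in these data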;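 also: red hydrolysis product quenches plate fluorescence so inhibitors raise well fluorescence; 0% = enzyme with DMSO and 100% = DMSO without enzyme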
core dimer inh: blocks dimerization of HCV core protein | TR-FRET GST/Flag-core106 dimerization, 1536-well | inhibition, % at 5 µM | 300,000 tested, 0.33% active | AID 1899;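 active = inhibition above the mean of all tested compounds plus 3 SD, set per screening campaign, cut at about 45% in these data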
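Assay system: Tagged HCV core106 pair (GST and Flag) | Buffer or medium: KF-containing HEPES buffer, pH 7.45, DTT, CHAPS, BSA | Also added: Eu donor and XL665 acceptor anti-tag antibodies | Dosing: One concentration, 5 µM, in 0.5% DMSO | Timing: 4 h at 22.5 °C | Technique: TR-FRET 671 and 617 nm emission | Repeats: Singlicate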
UBC9 SUMO inh: inhibitors of human SUMOylation (UBC9); inhibition, % at 35 µM; 290,000 tested, 0.36% active; HTRF SUMOylation assay, SAE1/SAE2 + UBC9, in vitro; P63279; in the data active = inhibition above about 50%, passing the limit was not always enough
Target sequence (P63279 whole entry, looked up): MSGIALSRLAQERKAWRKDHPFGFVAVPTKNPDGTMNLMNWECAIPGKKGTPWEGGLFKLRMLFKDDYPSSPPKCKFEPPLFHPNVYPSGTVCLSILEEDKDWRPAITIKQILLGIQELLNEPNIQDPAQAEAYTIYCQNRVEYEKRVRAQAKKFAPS
Numbers without * were called inactive. Most compounds without a hit are left out; they make up all but 3.1% or so of the library.

COCC(C)N1C(=O)Cc2c1nc(N)c1c(N)nc(N3CCN(c4ccccc4F)CC3)c(C#N)c21 (stereo unspecified) was read as PHOSPHO1 block 5, IMP-1 inh 0, NS3 helicase inh -7, VIM-2 inhibitor -2, core dimer inh 33 and UBC9 SUMO inh 97.
For COc1ccccc1OCC(=O)NNC(=S)NC(=O)c1ccco1 the results were PHOSPHO1 block 95*, IMP-1 inh -4, NS3 helicase inh 3, VIM-2 inhibitor -10, core dimer inh -9 and UBC9 SUMO inh -2.
For COc1ccc2c(c1)cc(C(=O)N[C@@H](CCSC)C(=O)N1CCC[C@H]1C(=O)O)n2C the results were PHOSPHO1 block 34, IMP-1 inh -3, NS3 helicase inh -2, VIM-2 inhibitor 12*, core dimer inh -1 and UBC9 SUMO inh 11.
For Cc1[nH]c(=S)c(C#N)c(-c2ccco2)c1C(=O)N(C)C the results were PHOSPHO1 block 61*, IMP-1 inh 4, NS3 helicase inh 4, VIM-2 inhibitor -2, core dimer inh -1 and UBC9 SUMO inh 22.
`O=C(N/N=C/c1ccc(OC(=O)c2ccc([N+](=O)[O-])cc2)cc1)c1cccnc1` gave PHOSPHO1 block 63*, IMP-1 inh -4, NS3 helicase inh 6, VIM-2 inhibitor -3, core dimer inh -20 and UBC9 SUMO inh 1.
For CCn1c(C)[n+](CC(O)COCC2CC=CCC2)c2ccccc21 (stereo unspecified) the results were PHOSPHO1 block 104*, IMP-1 inh -2, NS3 helicase inh -1, VIM-2 inhibitor -2, core dimer inh 1 and UBC9 SUMO inh -7.
Screening COc1ccc(N2C(=O)CC(N(CCc3ccccc3)C(=O)/C=C/C(=O)O)C2=O)cc1 (stereo unspecified) returned PHOSPHO1 block 64*, IMP-1 inh -4, NS3 helicase inh 6, VIM-2 inhibitor -3, core dimer inh -3 and UBC9 SUMO inh -8.
For CCc1[nH]nc2c1C1(CCN(C(=O)OCc3ccccc3)CC1)C(C#N)=C(N)O2 the results were PHOSPHO1 block 8, IMP-1 inh 0, NS3 helicase inh 0, VIM-2 inhibitor 11*, core dimer inh -6 and UBC9 SUMO inh 14.
Screening Cc1cccc(N2CSC3=C(C#N)C(c4ccc(C)o4)CC(=O)N3C2)c1 (stereo unspecified) returned PHOSPHO1 block 76*, IMP-1 inh -2, NS3 helicase inh 20, VIM-2 inhibitor -1, core dimer inh 84* and UBC9 SUMO inh 78*.
COc1ccc(Oc2coc3c(CN(C)C)c(O)ccc3c2=O)cc1 was read as PHOSPHO1 block -3, IMP-1 inh -2, NS3 helicase inh 0, VIM-2 inhibitor -1, core dimer inh 5 and UBC9 SUMO inh 33.
For O=S(=O)(c1ccc(Cl)c(NC(=S)N/N=C/c2c(F)cccc2F)c1)N1CCOCC1 the results were PHOSPHO1 block -2, IMP-1 inh -3, NS3 helicase inh 2, VIM-2 inhibitor 10*, core dimer inh 14 and UBC9 SUMO inh 0.
For COc1cccc(/C=C2\NC(=O)NC2=O)c1O the results were PHOSPHO1 block 35, IMP-1 inh -2, NS3 helicase inh -2, VIM-2 inhibitor -2, core dimer inh -11 and UBC9 SUMO inh -9.
`CCCCOc1ccc(C(=O)NNC(=O)C2C3C=CC(C3)C2C(=O)O)cc1` (stereo unspecified) gave PHOSPHO1 block 32, IMP-1 inh -2, NS3 helicase inh -3, VIM-2 inhibitor -2, core dimer inh 1 and UBC9 SUMO inh 3.
Screening N=c1c(C(=O)NCC2CCCO2)cc2c(=O)n3ccccc3nc2n1C1CCCCC1 (stereo unspecified) returned PHOSPHO1 block -6, IMP-1 inh 0, NS3 helicase inh 16, VIM-2 inhibitor 2, core dimer inh -8 and UBC9 SUMO inh 35.
Screening CC(=O)Nc1ccc(C(=O)CN2CCN(c3ccccc3)CC2)cc1 returned PHOSPHO1 block 39, IMP-1 inh 22*, NS3 helicase inh 2, VIM-2 inhibitor -2, core dimer inh -31 and UBC9 SUMO inh 11.
For Oc1c(CN2CCCCC2)cc(COCc2ccccc2)c2cccnc12 the results were PHOSPHO1 block 30, IMP-1 inh -2, NS3 helicase inh 6, VIM-2 inhibitor 12*, core dimer inh 1 and UBC9 SUMO inh -19.
Screening Cc1ccc(/C=C2/Sc3ccc(C(=O)NCCN4CCOCC4)cc3NC2=O)cc1 returned PHOSPHO1 block 21, IMP-1 inh -2, NS3 helicase inh -35, VIM-2 inhibitor 0, core dimer inh -14 and UBC9 SUMO inh 26.
`O=C(O)COc1ccccc1/C=N/NC(=O)CSc1nc2ccccc2n1Cc1ccc(Cl)cc1` gave PHOSPHO1 block 32, IMP-1 inh 0, NS3 helicase inh -18, VIM-2 inhibitor 1, core dimer inh 16 and UBC9 SUMO inh 12.
Screening CCOc1ccc(N2CSC(=S)N(c3ccc(OCC)cc3)C2)cc1 returned PHOSPHO1 block -18, IMP-1 inh 4.7*, NS3 helicase inh 7, VIM-2 inhibitor -2, core dimer inh 0 and UBC9 SUMO inh 10.
Screening Cc1ccc(/C=C2\SC(=S)N(Cc3ccccc3)C2=O)o1 returned PHOSPHO1 block 67*, IMP-1 inh 0, NS3 helicase inh 20, VIM-2 inhibitor 1, core dimer inh -7 and UBC9 SUMO inh 23.
For O=C(CCCn1c(=O)c2cccn2c2cccnc21)NCc1cccc(Br)c1 the results were PHOSPHO1 block 28, IMP-1 inh 7.2*, NS3 helicase inh 1, VIM-2 inhibitor 4, core dimer inh 6 and UBC9 SUMO inh 22.
For Cc1cccc(C(=O)NC(=S)NNC(=O)c2ccccc2Cl)c1 the results were PHOSPHO1 block 28, IMP-1 inh -6, NS3 helicase inh 6, VIM-2 inhibitor -4, core dimer inh -5 and UBC9 SUMO inh 2.
COc1ccc(Cl)c(OC)c1C(=O)NC(=O)Nc1c(F)cc(F)cc1F was read as PHOSPHO1 block 37, IMP-1 inh -2, NS3 helicase inh -2, VIM-2 inhibitor -2, core dimer inh 3 and UBC9 SUMO inh -6.
O=C1CC(NNC(=O)c2cccc(F)c2)C(=O)N1 (stereo unspecified) was read as PHOSPHO1 block 4, IMP-1 inh -2, NS3 helicase inh 4, VIM-2 inhibitor 0, core dimer inh 1 and UBC9 SUMO inh -9.
Cc1cc(Nc2ccc(C)c(C)c2)c2ccccc2n1 was read as PHOSPHO1 block 25, IMP-1 inh 0, NS3 helicase inh -20, VIM-2 inhibitor 8.6*, core dimer inh 3 and UBC9 SUMO inh 4.
`Cc1cccc(S(=O)(=O)NCCc2ccccc2)c1` gave PHOSPHO1 block 37, IMP-1 inh -3, NS3 helicase inh -3, VIM-2 inhibitor -1, core dimer inh 5 and UBC9 SUMO inh 8.
`Clc1ccc2ccc3cccnc3c2n1` gave PHOSPHO1 block 61*, IMP-1 inh -6, NS3 helicase inh -7, VIM-2 inhibitor 0 and UBC9 SUMO inh -2.
`c1ccc(OCc2nnc3sc(C4COc5ccccc5O4)nn23)cc1` (stereo unspecified) gave PHOSPHO1 block 80*, IMP-1 inh -3, NS3 helicase inh 12, VIM-2 inhibitor -2, core dimer inh 51* and UBC9 SUMO inh 10.
For COC(=O)C(C)Oc1ccc2c(c1)O/C(=C\c1ccco1)C2=O (stereo unspecified) the results were PHOSPHO1 block 31, IMP-1 inh 0, NS3 helicase inh 33, VIM-2 inhibitor -2, core dimer inh 17 and UBC9 SUMO inh -1.
CCN(CC)CCN(C(=O)Cn1nnc(-c2ccc(C)o2)n1)C(C(=O)NC(C)(C)C)c1cccs1 (stereo unspecified) was read as PHOSPHO1 block 35, IMP-1 inh -4, NS3 helicase inh -26, VIM-2 inhibitor -2, core dimer inh -2 and UBC9 SUMO inh 10.
CCOC(=O)N1CCN(C(=O)CSc2ccc(-c3cccnc3)nn2)CC1 was read as PHOSPHO1 block -23, IMP-1 inh -7, NS3 helicase inh -5, VIM-2 inhibitor -3, core dimer inh -3 and UBC9 SUMO inh 12.
